From PubChem BioAssay
Sampled rows, rich in hits. Any-hit rate of the full collection: about 0.72%.
TNAP act hi DEA = increases human TNAP activity under high phosphate acceptor concentration; activation factor at 20 µM; purified TNAP, CDP-star luminescence, 1 M DEA, 30 min; hits give high values; 0 = EDTA background, 1 = DMSO-only activity; P05186; 200,000 tested, under 10 active; AID 1136;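 active = activation factor at least 2 at 20 µM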
Target sequence (P05186 whole entry, looked up): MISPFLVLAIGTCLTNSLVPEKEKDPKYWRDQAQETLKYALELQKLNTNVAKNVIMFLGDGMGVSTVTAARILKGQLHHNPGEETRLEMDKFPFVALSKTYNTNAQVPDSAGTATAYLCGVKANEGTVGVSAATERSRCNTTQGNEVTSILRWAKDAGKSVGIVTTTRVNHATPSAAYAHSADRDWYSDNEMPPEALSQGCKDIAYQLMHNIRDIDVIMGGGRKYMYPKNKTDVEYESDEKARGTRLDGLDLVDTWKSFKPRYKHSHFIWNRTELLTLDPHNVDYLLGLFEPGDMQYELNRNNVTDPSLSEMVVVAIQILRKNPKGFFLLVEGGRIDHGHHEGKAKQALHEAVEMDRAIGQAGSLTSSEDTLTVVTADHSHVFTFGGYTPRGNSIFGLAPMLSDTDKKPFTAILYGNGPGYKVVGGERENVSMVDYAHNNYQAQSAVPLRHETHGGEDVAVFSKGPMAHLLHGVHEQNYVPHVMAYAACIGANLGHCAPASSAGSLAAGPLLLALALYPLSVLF
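Control set: EDTA negative control, DMSO positive control / Assay system: human TNAP / Quantity: TNAP 1/800 final / Evaluation: TNAP activation factor scaled between EDTA and DMSO control wells / Measured by: luminescent substrate turnover signal / Compound dosing: one dose, 20 µM / Times: 30 min enzyme reaction at room temperature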
TNAP inh no acc = inhibitors of human TNAP without phosphate acceptor | P05186 | purified TNAP, CDP-star luminescence, 30 min | inhibition, % at 20 µM | actives 0.26% (n = 200,000);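 active = tissue-nonspecific alkaline phosphatase inhibition above about 50% at 20 µM in the single-dose screen, limit read from the data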
TNAP inh hiacc = blocks human TNAP under high phosphate acceptor concentration; AID 1135; actives 0.03% (n = 200,000); P05186; inhibition, % at 20 µM; purified TNAP, CDP-star luminescence, 1 M DEA;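 active = over 50% inhibition of tissue-nonspecific alkaline phosphatase at 20 µM in the single-dose screen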
Arbovirus inh = blocks arbovirus infection; arbovirus infection cell-based antiviral screen; inhibition, % at 10 µM; actives 0.37% (n = 200,000); AID 1251; in the data active = inhibition above about 30%
PKD1 inh = inhibitors of human PKD1 kinase; Q15139; PKD1 kinase fluorescence polarization assay; inhibition, % (test concentration not listed); actives 0.056% (n = 200,000); AID 797; in the data active = inhibition above about 50%
Numbers stand for hits.

Results for Cc1cc(N2CC(C)OC(C)C2)nc2ccccc12 (stereo not given) ?
TNAP act hi DEA: inactive; TNAP inh no acc: inactive; TNAP inh hiacc: inactive; Arbovirus inh: inactive; PKD1 inh: inactive

What do the screens show for `N#CCCN(Cc1cccnc1)C(=S)Nc1ccccc1Cl`?
TNAP act hi DEA: inactive; TNAP inh no acc: inactive; TNAP inh hiacc: inactive; Arbovirus inh: inactive; PKD1 inh: inactive

What do the screens show for `Cc1ccc2c(c1)C(CCN)C(=O)N2Cc1ccccc1` (stereo not given)?
TNAP act hi DEA: inactive; TNAP inh no acc: inactive; TNAP inh hiacc: inactive; Arbovirus inh: inactive; PKD1 inh: inactive

How did COc1cc(/C=C/C(=O)OCC(=O)c2c(N)n(C)c(=O)n(C)c2=O)ccc1OCC#N do in these assays?
TNAP act hi DEA: inactive; TNAP inh no acc: inactive; TNAP inh hiacc: inactive; Arbovirus inh: inactive; PKD1 inh: inactive

How did N#C/C(=C\c1cn[nH]c1-c1ccc(Cl)cc1)C(=O)NCc1ccccc1 do in these assays?
TNAP act hi DEA: inactive; TNAP inh no acc: inactive; TNAP inh hiacc: inactive; Arbovirus inh: 36.8; PKD1 inh: inactive

What do the screens show for `CCOC(=O)c1c(NC(=O)COC(=O)c2nc(Cl)ccc2Cl)sc2c1CCC2`?
TNAP act hi DEA: inactive; TNAP inh no acc: inactive; TNAP inh hiacc: inactive; Arbovirus inh: inactive; PKD1 inh: inactive

How did CCCCCCCCCOC(=O)C[n+]1csc(CCO)c1C do in these assays?
TNAP act hi DEA: inactive; TNAP inh no acc: 61.2; TNAP inh hiacc: inactive; Arbovirus inh: inactive; PKD1 inh: inactive

What do the screens show for `Cc1cc(Nc2ccccc2)nc(NCc2ccccc2)n1`?
TNAP act hi DEA: inactive; TNAP inh no acc: inactive; TNAP inh hiacc: inactive; Arbovirus inh: inactive; PKD1 inh: inactive

How did COc1cc(/C=N/N=C2/C(=O)Nc3ccccc32)cc(OC)c1O do in these assays?
TNAP act hi DEA: inactive; TNAP inh no acc: inactive; TNAP inh hiacc: 56; Arbovirus inh: inactive; PKD1 inh: inactive

How did OC(CNCCc1ccccc1)c1ccccc1 (stereo not given) do in these assays?
TNAP act hi DEA: inactive; TNAP inh no acc: inactive; TNAP inh hiacc: inactive; Arbovirus inh: inactive; PKD1 inh: inactive

How did Cc1cc(C)cc(Nc2cc(=O)n(C3CCCCC3)c(=O)[nH]2)c1 do in these assays?
TNAP act hi DEA: inactive; TNAP inh no acc: inactive; TNAP inh hiacc: inactive; Arbovirus inh: inactive; PKD1 inh: inactive

What do the screens show for `O=C(CCN1C(=O)/C(=C\c2cccs2)SC1=S)NC1=NCCS1`?
TNAP act hi DEA: inactive; TNAP inh no acc: inactive; TNAP inh hiacc: inactive; Arbovirus inh: inactive; PKD1 inh: inactive

What do the screens show for `C/C(=N\NC(=O)C(=O)N/N=C(\C)c1cccc(O)c1)c1cccc(O)c1`?
TNAP act hi DEA: inactive; TNAP inh no acc: 55; TNAP inh hiacc: inactive; Arbovirus inh: inactive; PKD1 inh: inactive

How did O=c1oc(/C=C/c2ccco2)nc2sc3c(c12)CCC3 do in these assays?
TNAP act hi DEA: inactive; TNAP inh no acc: inactive; TNAP inh hiacc: inactive; Arbovirus inh: 63.4; PKD1 inh: inactive

What do the screens show for `CC1(C)CC(=O)c2c(Cc3ccccc3)n[nH]c2C1`?
TNAP act hi DEA: inactive; TNAP inh no acc: 88.2; TNAP inh hiacc: inactive; Arbovirus inh: inactive; PKD1 inh: inactive

Results for COc1ccc(/C=N/N2CCN(c3ccccc3OC)CC2)cc1OC ?
TNAP act hi DEA: inactive; TNAP inh no acc: inactive; TNAP inh hiacc: inactive; Arbovirus inh: inactive; PKD1 inh: inactive

How did CC(C)c1cc(C(=O)N/N=C/c2ccco2)n[nH]1 do in these assays?
TNAP act hi DEA: inactive; TNAP inh no acc: 61; TNAP inh hiacc: inactive; Arbovirus inh: inactive; PKD1 inh: inactive

Results for Cc1ccc(C2C(C#N)=C(N)Oc3n[nH]c(-c4cccs4)c32)cc1 (stereo not given) ?
TNAP act hi DEA: inactive; TNAP inh no acc: inactive; TNAP inh hiacc: inactive; Arbovirus inh: inactive; PKD1 inh: inactive

Results for O=C(/C=C/c1ccccc1[N+](=O)[O-])NCc1ccncc1 ?
TNAP act hi DEA: inactive; TNAP inh no acc: inactive; TNAP inh hiacc: inactive; Arbovirus inh: inactive; PKD1 inh: inactive

How did C=CCN=c1scc(-c2ccccc2)n1/N=C/c1ccccn1 do in these assays?
TNAP act hi DEA: inactive; TNAP inh no acc: inactive; TNAP inh hiacc: inactive; Arbovirus inh: 31.7; PKD1 inh: inactive

How did CCC1CCCCN1Cc1ccc(N)cc1 (stereo not given) do in these assays?
TNAP act hi DEA: inactive; TNAP inh no acc: inactive; TNAP inh hiacc: inactive; Arbovirus inh: inactive; PKD1 inh: inactive

How did CCC(=O)NC(=S)Nc1ccc(N2CCN(C(=O)c3ccc(Cl)cc3)CC2)cc1 do in these assays?
TNAP act hi DEA: inactive; TNAP inh no acc: inactive; TNAP inh hiacc: inactive; Arbovirus inh: inactive; PKD1 inh: inactive

What do the screens show for `COc1ccc(OC)c(/C=N\NC(=O)CC(=O)NCCc2ccccc2)c1`?
TNAP act hi DEA: inactive; TNAP inh no acc: inactive; TNAP inh hiacc: inactive; Arbovirus inh: 31; PKD1 inh: inactive

Results for CCN(CC)c1ccc(NC(=O)Cn2c(C(C)NC(=O)c3ccc(C)cc3)nc3ccccc32)cc1 (stereo not given) ?
TNAP act hi DEA: 2.3; TNAP inh no acc: inactive; TNAP inh hiacc: inactive; Arbovirus inh: inactive; PKD1 inh: inactive

What do the screens show for `CC(C)c1cc(C(=O)N/N=C/c2cccnc2)n[nH]1`?
TNAP act hi DEA: inactive; TNAP inh no acc: 63; TNAP inh hiacc: inactive; Arbovirus inh: inactive; PKD1 inh: inactive

Results for Cc1cccn2c(CN[C@H]3CCCCNC3=O)c(C(=O)N3CCOCC3)nc12 ?
TNAP act hi DEA: inactive; TNAP inh no acc: inactive; TNAP inh hiacc: inactive; Arbovirus inh: inactive; PKD1 inh: inactive

What do the screens show for `CCOC(=O)C(C)Sc1nc(-c2ccccc2)nc2ccccc12` (stereo not given)?
TNAP act hi DEA: inactive; TNAP inh no acc: inactive; TNAP inh hiacc: inactive; Arbovirus inh: inactive; PKD1 inh: inactive

Results for O=C(CN1CCCCCC1)N/N=C/c1cccs1 ?
TNAP act hi DEA: inactive; TNAP inh no acc: inactive; TNAP inh hiacc: inactive; Arbovirus inh: 46.1; PKD1 inh: inactive

How did O=[N+]([O-])c1ccc2c(c1)[nH]c(=S)n2-c1ccccc1 do in these assays?
TNAP act hi DEA: inactive; TNAP inh no acc: inactive; TNAP inh hiacc: inactive; Arbovirus inh: inactive; PKD1 inh: inactive

Results for FC(F)(F)c1cccc(Oc2ccc3c(C(F)(F)F)cc(C(F)(F)F)nc3n2)c1 ?
TNAP act hi DEA: inactive; TNAP inh no acc: inactive; TNAP inh hiacc: inactive; Arbovirus inh: 51; PKD1 inh: inactive

Results for CCc1cccc(C)c1NC(=S)N(Cc1cccnc1)Cc1ccco1 ?
TNAP act hi DEA: inactive; TNAP inh no acc: inactive; TNAP inh hiacc: inactive; Arbovirus inh: inactive; PKD1 inh: inactive

Results for CCOP(=O)(O)c1ccccc1OCCOCCOc1ccccc1P(=O)(O)OCC ?
TNAP act hi DEA: inactive; TNAP inh no acc: inactive; TNAP inh hiacc: inactive; Arbovirus inh: inactive; PKD1 inh: inactive

How did Cc1ccc(-n2c3c(cc(C(=O)NCc4ccco4)c2=O)C(=O)CC(C)(C)C3)cc1 do in these assays?
TNAP act hi DEA: inactive; TNAP inh no acc: inactive; TNAP inh hiacc: inactive; Arbovirus inh: inactive; PKD1 inh: inactive
